APJ agonist: agonists of human APJ apelin receptor; P35414; CHO-K1 APJ PathHunter beta-arrestin, luminescence; 0% DMSO wells, 100% apelin; 0.11% of 330,000 active; activation, % at 20 µM; AID 2520;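 active means activation more than six SD over the plate average, tested at 20 µM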;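 further: 0% = DMSO alone and 100% = apelin-13 at 10 nM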
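Test system: CHO-K1 APJ beta-arrestin complementation cell line | Compound: Single test compound dose, 20 µM final, 1% DMSO | Incubation: Compound 90 min 25 °C, reagent 1 h | Measured by: beta-gal luminescence | Read-out basis: APJ–arrestin association signal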
CXCR6 block: inhibitors of human CXCR6 receptor. CHO-K1 PathHunter CXCR6 beta-arrestin, luminescence. inhibition, % at 20 µM. 0.36% of 360,000 active; in the data active means inhibition above about 34%, passing the limit was not always enough;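 further: antagonist mode with CXCL16 agonist at 10 nM final; 0% = 10 nM CXCL16 with DMSO and 100% = unstimulated wells without agonist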
APJ antagonist: blocks the human apelin receptor APJ; P35414; CHO-K1 APJ beta-arrestin complementation, luminescence; inhibition, % at 20 µM; 0.32% of 330,000 active; AID 2521;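 active means inhibition above about 40% at 20 µM, limit read from the data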;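 further: cells challenged with 10 nM apelin-13 agonist together with compound; plate controls were apelin-13 plus DMSO wells for no effect and DMSO wells lacking apelin-13 for full effect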
CCR6 antagonist: CCR6 (human) receptor antagonism | CHO-K1 CCR6 PathHunter beta-arrestin, luminescence, CCL20-stimulated | inhibition, % at 20 µM | 0.49% of 340,000 active;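 active means compounds whose inhibition of the agonist-driven luminescence signal at 20 µM reaches about 50%, limit read from the data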;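 further: cells stimulated with CCL20 at 14 nM final; plate controls were DMSO with CCL20 for no effect and DMSO without agonist for full effect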
Target sequence (P51684 whole entry, looked up): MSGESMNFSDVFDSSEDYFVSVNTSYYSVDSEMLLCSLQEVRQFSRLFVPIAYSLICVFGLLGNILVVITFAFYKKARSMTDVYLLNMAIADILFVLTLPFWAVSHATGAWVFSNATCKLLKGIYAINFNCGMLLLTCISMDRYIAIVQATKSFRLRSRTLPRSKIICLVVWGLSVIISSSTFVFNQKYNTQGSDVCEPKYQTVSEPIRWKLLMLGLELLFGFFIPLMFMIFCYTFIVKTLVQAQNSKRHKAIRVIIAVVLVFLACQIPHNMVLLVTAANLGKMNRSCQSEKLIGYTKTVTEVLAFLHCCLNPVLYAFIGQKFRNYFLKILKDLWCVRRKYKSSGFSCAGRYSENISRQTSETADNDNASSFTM
EBI2 block: blocks human EBI2 receptor beta-arrestin signaling. 0.81% of 360,000 active. P32249. EBI2 beta-arrestin recruitment, luminescence, 7a,25-OHC stimulated. inhibition, % at 5 µM; in the data active means inhibition above about 38%;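 further: enzyme fragment complementation signal reports receptor beta-arrestin coupling in cells; 0% = agonist plus DMSO wells and 100% = wells without agonist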
The depositor's hits bear a star; · = not tested or not shown. In the library only some 1.5% were active in any assay of this set; here they are far more common.

SMILES | APJ agonist | CXCR6 block | APJ antagonist | CCR6 antagonist | EBI2 block
OC[C@@H]1CN(CCNc2ccccc2)C[C@H](n2cnc3c(NCc4ccncc4)ncnc32)O1 | · | -7 | · | · | -4
Cc1ccc(C(=O)N/C(=C\c2ccc(-c3ccc(Br)cc3)o2)C(=O)NCCCN(C)C)cc1 | -1 | 12 | 18 | 70* | -16
Cc1ccc(S(=O)(=O)/N=C2\C=C(Nc3ccc(O)cc3)C(=O)c3ccccc32)cc1 | -3 | 30 | 26 | 63* | -7
CN(Cc1ccccc1)C(=S)NC(=O)c1ccc(-c2ccccc2)cc1 | -2 | 32 | 32 | 57* | 8
O=C(COC(=O)CN1C(=O)C2CC=CCC2C1=O)Nc1cccc([N+](=O)[O-])c1 (stereo unspecified) | · | -1 | · | · | -4
COc1ccc(CN2C(=O)C(Cc3ccccc3)Nc3ncnc(N4CCCCC4)c32)cc1 (stereo unspecified) | -12 | 31 | -32 | 43 | 7
Cc1cc(C(=O)N/N=C/c2cc([N+](=O)[O-])ccc2O)c2ccccc2n1 | -2 | -2 | -15 | 3 | 49*
O=C(CN1CCN(S(=O)(=O)c2ccc(Br)cc2)CC1)Nc1ccc2c(c1)OCO2 | -4 | 62* | -19 | 8 | 9
O=C(NCc1cccnc1)/C(=C\c1ccc(-c2ccc(Cl)c(Cl)c2)o1)S(=O)(=O)c1ccccc1 | · | 24 | · | 45 | 64*
Cn1c(CC(=O)Nc2ccccc2F)nnc1SCC(=O)N1CCOCC1 | -7 | -1 | -1 | 4 | -10
CC1(C(=O)Nc2ccc3[nH]ncc3c2)CCN1C(=O)Cc1ccc(-c2ccccc2)cc1 (stereo unspecified) | · | -7 | · | · | 11
CC(C)[C@@H]1Cc2[nH]c(=S)[nH]c(=O)c2[C@H](CCc2ccccc2)O1 | · | -3 | · | · | -6
CCOC(=O)C1=NN(C(=O)c2ccccc2)C(O)(c2ccc(C)cc2)C1 (stereo unspecified) | -3 | 8 | -3 | 12 | -3
Cn1ncc2c(=O)[nH]c(N)nc21 | · | 2 | · | 1 | -5
O=c1oc(-c2ccccc2F)nc2c1cnn2-c1ccccc1 | -3 | 38 | 19 | 52* | 20
O=C(N/N=C\c1cn(-c2ccccc2)nc1-c1ccccc1)c1ccc(Br)o1 | 0 | 8 | -4 | 3 | 7
C=CCn1c(O)c(C2=c3ccccc3=NC2=O)c2ccccc21 | 4 | 72* | 27 | 91* | 11
CN(c1ccc(Cl)cc1)c1cc2c(c3c1ccn3C)C1CCC2O1 (stereo unspecified) | · | 4 | · | · | 7
CCC(C)NC(=O)c1cc2c(=O)[nH]c3ccc(C)cc3c2s1 (stereo unspecified) | -5 | 5 | 6 | 12 | 7
O=C(c1cc(C2CC2)on1)N1CCN(C(c2ccccc2)c2ccccc2)CC1 | -4 | 13 | 9 | 17 | 13
CC(=O)N1CCn2c3c(c(=O)c4cc(C)ccc42)CCC31 (stereo unspecified) | -11 | 12 | 40* | 27 | 7
Cc1ccc(S(=O)(=O)NCCC(=O)NCCOc2ccccc2)cc1 | -1 | 0 | 2 | -3 | 14
COc1ccc(N2CSC3=C(C#N)C(c4cc(OC)c(OC)cc4OC)CC(=O)N3C2)c(OC)c1 (stereo unspecified) | 25* | -8 | -16 | -10 | -7
Cc1ccc(-n2c(SCC(=O)N3CCN(c4ccccn4)CC3)nnc2N2CCCC2)cc1 | -3 | -9 | 1 | 18 | -9
C[C@H](NC(=O)COc1ccccc1)C(=O)OCC(=O)c1cc2ccccc2o1 | · | 48* | · | 76* | 22
SMILES | APJ agonist | CXCR6 block | APJ antagonist | CCR6 antagonist | EBI2 block
COc1ccc(S(=O)(=O)NCC(=O)NCc2cc(=O)n(C)c(=O)n2C)cc1 | -3 | -1 | -16 | 3 | -4
O=S(=O)(/C(=C\c1ccc(C(F)(F)F)cc1)c1nc2ccccc2[nH]1)c1ccccc1 | · | 23 | · | · | 45*
O=C(Nc1ccc(Nc2ccccc2)cc1)c1ccc(Cl)c([N+](=O)[O-])c1 | 0 | 9 | 4 | 22 | 5
O=[N+]([O-])c1ccc2[nH]c(O)c(N=NC(=S)Nc3cccnc3)c2c1 | -4 | 42* | 34 | 70* | 30
Cc1ccc(C)c(N2CCN(C(=O)c3cc4ccccn4n3)CC2)c1 | 1 | 4 | 5 | 8 | 58*
CN(C)CCCN(C(=O)CCc1ccccc1)c1nc2ccc(Br)cc2s1 | 5 | -5 | 11 | 53* | -16
Cc1ccc(-c2nc3cnccn3c2Nc2c(C)cccc2C)o1 | 2 | 31 | -16 | 67* | 5
O=C(O)CC1S/C(=N/N=C/c2ccc(-c3ccc(Cl)c([N+](=O)[O-])c3)o2)NC1=O (stereo unspecified) | -5 | 15 | 10 | 58* | 1
CCOC(=O)c1c(N)sc(-c2ccccc2)c1C | -5 | 12 | 2 | 59* | 6
Cc1cc(C)c(NC(=O)CCc2c(C)noc2C)c(C)c1 | -2 | -2 | 37 | 5 | -3
N#Cc1c(N2CCN(C(=O)c3ccccc3)CC2)nc(-c2ccccc2)c2c1CCCC2 | 0 | 10 | 7 | 50* | 10
C=CCn1c(N)c(C(=O)OC(C)(C)C)c2nc3ccccc3nc21 | -10 | 5 | 50* | 19 | 1
O=[N+]([O-])c1cccc(/C=N/n2c(COc3ccccc3)n[nH]c2=S)c1 | -3 | 2 | 11 | 22 | 17
CCOC(=O)CNC(=O)CSc1cc(C)nc2ccc(OC)cc12 | -2 | -4 | -4 | -3 | -14
N#Cc1ccc(-c2cccnc2)nc1SCC(=O)c1ccccc1 | 0 | 7 | -21 | 10 | 40*
O=C(OCn1ncc(Br)c(Br)c1=O)c1ccccc1Cl | 0 | 49* | 28 | 43 | 47*
O=C(NCc1cccnc1)/C(=C\c1ccc(-c2ccc(Br)cc2)o1)S(=O)(=O)c1ccccc1 | -2 | 25 | 24 | 49 | 62*
COc1cc(-n2nc(C)c3c2OC(N)=C(C#N)C3c2ccccc2)c(Cl)c(Br)c1O (stereo unspecified) | -7 | 22 | 34 | 70* | 7
Cn1cnc([N+](=O)[O-])c1S(=O)(=O)Oc1cccc2ccccc12 | · | 49* | · | 74* | 20
O=C1O/C(=C/c2ccccc2)c2ccccc21 | -1 | 12 | 1 | 16 | -1
O=[N+]([O-])c1ccc(O)c(/C=N/Nc2ccccn2)c1 | · | 22 | · | 61* | 64*
CN(C)CCCN(C(=O)CCc1ccccc1)c1nc2ccc(F)cc2s1 | -2 | -6 | 6 | 6 | 1
COc1cc(C(=O)N2CCN(c3ccccn3)CC2)cc(OC)c1OC | -1 | -6 | 14 | 11 | -1
Cc1ccc(NC(=S)NNC(=S)Nc2cccc(C(F)(F)F)c2)cc1 | 0 | 12 | -6 | 27 | 28
